The record followed here is ChEMBL document CHEMBL5131379 (J Med Chem, 2021).

The nature of one data set: in vitro. Conditions: human, MRC9 cells.
Data set [1] has as its system MV4-11. Description: Induction of apoptosis in human MV4-11 cells assessed as viable cells at 0.5 uM measured after 18 hrs by Annexin V-FITC/propidium iodide staining based FACS flow cytometry (reference value: 83.23%). The class given is functional. The note with it: read-out: Activity. A general note: A flow cytometer gives signals particle by particle.
Data set [2] concerns MV4-11. In words: Induction of apoptosis in human MV4-11 cells at 0.5 uM assessed as increase in cleaved caspase-3 level measured after 6 hrs by Western blot analysis. On the technique in general: In western blotting, separated proteins are transferred to a membrane and probed.
Data set [3] has as its system MV4-11. In words: Induction of apoptosis in human MV4-11 cells assessed as late apoptotic cells at 2 uM measured after 18 hrs by Annexin V-FITC/propidium iodide staining based FACS flow cytometry (reference value: 7.49%). The class given is functional.
Data set [4] concerns MV4-11. Description: Induction of apoptosis in human MV4-11 cells assessed as early apoptotic cells at 2 uM measured after 18 hrs by Annexin V-FITC/propidium iodide staining based FACS flow cytometry (reference value: 2.23%). The class given is functional.
Data set [5] relates to MV4-11. Description: Induction of apoptosis in human MV4-11 cells assessed as early apoptotic cells at 1 uM measured after 18 hrs by Annexin V-FITC/propidium iodide staining based FACS flow cytometry (reference value: 2.23%). The class given is functional.
In data set [6] the target is T1, Protein deacetylase HDAC6 (Homo sapiens) (UniProt Q9UBN7).
T1 sequence (whole entry): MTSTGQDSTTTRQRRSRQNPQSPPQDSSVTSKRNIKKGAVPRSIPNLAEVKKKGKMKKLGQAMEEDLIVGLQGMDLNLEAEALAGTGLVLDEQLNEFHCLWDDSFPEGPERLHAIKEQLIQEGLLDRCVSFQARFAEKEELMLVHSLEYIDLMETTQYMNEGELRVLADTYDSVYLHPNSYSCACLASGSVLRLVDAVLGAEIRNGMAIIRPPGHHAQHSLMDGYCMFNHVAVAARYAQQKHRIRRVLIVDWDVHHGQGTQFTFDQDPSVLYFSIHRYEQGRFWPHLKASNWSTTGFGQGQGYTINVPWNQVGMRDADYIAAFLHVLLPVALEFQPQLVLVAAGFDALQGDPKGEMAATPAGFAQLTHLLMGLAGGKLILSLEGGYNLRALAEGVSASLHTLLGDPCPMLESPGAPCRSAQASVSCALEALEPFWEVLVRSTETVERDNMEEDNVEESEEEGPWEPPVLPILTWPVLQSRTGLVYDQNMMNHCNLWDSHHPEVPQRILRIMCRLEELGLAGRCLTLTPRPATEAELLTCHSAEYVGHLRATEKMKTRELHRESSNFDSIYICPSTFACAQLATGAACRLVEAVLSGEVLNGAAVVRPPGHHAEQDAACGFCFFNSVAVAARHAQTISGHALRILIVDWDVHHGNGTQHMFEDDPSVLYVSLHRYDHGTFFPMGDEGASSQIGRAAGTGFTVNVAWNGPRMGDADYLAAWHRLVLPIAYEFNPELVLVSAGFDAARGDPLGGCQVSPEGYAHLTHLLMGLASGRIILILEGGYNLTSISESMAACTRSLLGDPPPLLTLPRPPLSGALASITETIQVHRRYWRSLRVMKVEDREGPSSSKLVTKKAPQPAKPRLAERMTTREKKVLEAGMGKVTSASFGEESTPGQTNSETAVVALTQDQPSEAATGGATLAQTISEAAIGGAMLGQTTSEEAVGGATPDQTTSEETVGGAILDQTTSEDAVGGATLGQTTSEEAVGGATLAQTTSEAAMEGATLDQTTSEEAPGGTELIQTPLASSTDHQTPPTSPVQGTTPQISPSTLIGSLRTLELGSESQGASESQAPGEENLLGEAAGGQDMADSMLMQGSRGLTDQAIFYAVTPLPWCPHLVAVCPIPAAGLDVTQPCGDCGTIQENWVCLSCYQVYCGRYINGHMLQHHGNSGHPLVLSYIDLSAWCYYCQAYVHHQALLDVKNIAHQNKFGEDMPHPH
In words: Binding affinity to HDAC6 (unknown origin) assessed as residence time.

For data set [7], the target named is T1, Protein deacetylase HDAC6 (Homo sapiens). In words: Inhibition of HDAC6 in human MV4-11 cells assessed as increase in acetylated alpha-tubulin incubated for 6 hrs by Western blot analysis. The class given is cell-based. A digest of the protocol:
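Protein quantified by BCA, run on 4–20% SDS gel, blotted to nitrocellulose. Probed overnight at 4 °C for acetylated α-tubulin and acetylated H3 (Lys18), HSC70 as loading control. HRP secondaries, ECL detection.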

For data set [8], the system named is MV4-11. Description: Induction of apoptosis in human MV4-11 cells assessed as viable cells at 2 uM measured after 18 hrs by Annexin V-FITC/propidium iodide staining based FACS flow cytometry (reference value: 83.23%). The class given is functional. Conditions: read-out: Activity.
Data set [9] relates to MV4-11. Description: Induction of apoptosis in human MV4-11 cells assessed as early apoptotic cells at 4 uM measured after 18 hrs by Annexin V-FITC/propidium iodide staining based FACS flow cytometry (reference value: 2.23%). The class given is functional.
For data set [10], the system named is MV4-11. Description: Induction of apoptosis in human MV4-11 cells assessed as late apoptotic cells at 0.25 uM measured after 18 hrs by Annexin V-FITC/propidium iodide staining based FACS flow cytometry (reference value: 7.49%). The class given is functional.
In data set [11] the test system is MV4-11. In words: Induction of apoptosis in human MV4-11 cells assessed as late apoptotic cells at 4 uM measured after 18 hrs by Annexin V-FITC/propidium iodide staining based FACS flow cytometry (reference value: 7.49%). The class given is functional.
The test system of data set [12] is MV4-11. In words: Induction of apoptosis in human MV4-11 cells assessed as late apoptotic cells at 1 uM measured after 18 hrs by Annexin V-FITC/propidium iodide staining based FACS flow cytometry (reference value: 7.49%). The class given is functional.
The test system of data set [13] is MV4-11. In words: Induction of apoptosis in human MV4-11 cells assessed as late apoptotic cells at 0.5 uM measured after 18 hrs by Annexin V-FITC/propidium iodide staining based FACS flow cytometry (reference value: 7.49%). The class given is functional.
The test system of data set [14] is MV4-11. Description: Induction of apoptosis in human MV4-11 cells assessed as viable cells at 4 uM measured after 18 hrs by Annexin V-FITC/propidium iodide staining based FACS flow cytometry (reference value: 83.23%). The class given is functional. The note with it: read-out: Activity.
Data set [15] has as its system MV4-11. Description: Induction of apoptosis in human MV4-11 cells at 0.5 uM assessed as increase in cleaved PARP-1 level measured after 6 hrs by Western blot analysis. The class given is functional, cell-based. A digest of the protocol: (§1)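 Protein was measured by BCA and run on a 4–20% SDS gel, then transferred to nitrocellulose and blocked in 5% milk. Primary antibodies were incubated overnight at 4 °C, with HSC70 as loading control. HRP secondaries were used with ECL detection.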

Data set [16] deals with MV4-11. In words: Induction of apoptosis in human MV4-11 cells at 0.5 uM assessed as increase in cleaved caspase-3 level measured after 6 hrs by Western blot analysis. The class given is functional, cell-based. A digest of the protocol:
as §1

Data set [17] has as its system MV4-11. Description: Induction of apoptosis in human MV4-11 cells assessed as early apoptotic cells at 0.5 uM measured after 18 hrs by Annexin V-FITC/propidium iodide staining based FACS flow cytometry (reference value: 2.23%). The class given is functional.
The subject of data set [18] is MV4-11. Description: Induction of apoptosis in human MV4-11 cells assessed as early apoptotic cells at 0.25 uM measured after 18 hrs by Annexin V-FITC/propidium iodide staining based FACS flow cytometry (reference value: 2.23%). The class given is functional.
For data set [19], the system named is MV4-11. Description: Induction of apoptosis in human MV4-11 cells assessed as viable cells at 0.25 uM measured after 18 hrs by Annexin V-FITC/propidium iodide staining based FACS flow cytometry (reference value: 83.23%). The class given is functional. Conditions: read-out: Activity.
Data set [20] concerns the target T1, Protein deacetylase HDAC6 (Homo sapiens). Description: Inhibition of HDAC6 in human HeLa cells assessed as increase in acetylated alpha tubulin level incubated for 6 hrs by immunofluorescent assay. The class given is cell-based. A digest of the protocol: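 HeLa cells (DMEM, 10% FBS, 37 °C, 5% CO2) seeded subconfluent; inhibitor added after 24 h, increasing doses for 6 h. Fixed in 4% formaldehyde, permeabilised with 1% Triton X-100, blocked in 5% BSA. Stained for acetylated α-tubulin and acetylated histone H3 (Lys18), DAPI counterstain. Intensity from imaging, n = 3, two-way ANOVA with Tukey test.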

Data set [21] in a line: Cytotoxicity against human MRC9 cells assessed as reduction in cell growth incubated for 72 hrs by Cell titer-blue assay. The class given is toxicity, cell-based.
For data set [22], the target named is Histone deacetylase 1 (Homo sapiens) (UniProt Q13547). In words: Inhibition of HDAC1 in human MV4-11 cells assessed as acetylation of histone H3 incubated for 6 hrs by Western blot analysis. The class given is cell-based. A digest of the protocol:
as §1

Calls of active or inactive are those of the source. No cut-off for these calls is given here. A value given as a limit tells only on which side of the number the result lay.

Broadly, the IC50 is the point on the concentration scale where inhibition reaches its midpoint.

Sequence of Histone deacetylase 1 (Homo sapiens) (Q13547 whole entry): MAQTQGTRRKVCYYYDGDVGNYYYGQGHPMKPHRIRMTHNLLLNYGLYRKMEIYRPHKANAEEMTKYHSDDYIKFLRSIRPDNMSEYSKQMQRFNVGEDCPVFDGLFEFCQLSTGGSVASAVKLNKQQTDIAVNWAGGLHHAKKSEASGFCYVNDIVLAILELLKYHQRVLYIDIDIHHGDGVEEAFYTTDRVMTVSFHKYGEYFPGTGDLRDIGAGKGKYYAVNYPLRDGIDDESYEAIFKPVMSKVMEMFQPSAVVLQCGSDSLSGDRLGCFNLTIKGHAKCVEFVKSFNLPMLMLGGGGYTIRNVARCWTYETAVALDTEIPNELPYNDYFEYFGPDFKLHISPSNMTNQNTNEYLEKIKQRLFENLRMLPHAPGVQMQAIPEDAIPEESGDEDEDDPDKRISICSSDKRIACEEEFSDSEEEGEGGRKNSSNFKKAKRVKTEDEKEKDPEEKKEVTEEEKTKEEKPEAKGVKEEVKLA

`CN(Cc1ccc(C(=O)NO)cc1)S(=O)(=O)c1c(F)c(F)c(F)c(F)c1F`: in “in vitro”, the IC50 at 72 h is above 30 µM.

As for `O=C(NO)c1ccc(CN(C2CC2)S(=O)(=O)c2cc(F)c(F)c(F)c2F)cc1`, in the data set on MV4-11 [1], the viability at 0.5 µM was 49.5%. Moreover, the result in the data set on MV4-11 [2], in the data set with MV4-11 [15] and in the data set with MV4-11 [16] was Active. The IC50 at 72 h in the data set “in vitro” was above 20 µM. Further, the Activity with MV4-11 [3] is on record as 19.6%; in the data set with MV4-11 [4] it was 24.39%; with MV4-11 [5] it was 18.12%; in the data set with MV4-11 [9], 24.37%; with MV4-11 [10] it was 13.93%; with MV4-11 [11] it was 19.18%. Moreover, the Activity turned out to be 22.3% in the data set with MV4-11 [12], 17.58% with MV4-11 [13], 15.26% with MV4-11 [17] and 6.73% in the data set with MV4-11 [18]. In addition, the TIME in [6] worked out at 0.386 h. In addition, the inhibition result in [7] and in data set [20] was “Active” in each case. Moreover, in the data set with MV4-11 [8], the viability at 2 µM came to 8.34%. For the same molecule, the viability at 4 µM with MV4-11 [14] was determined as 7.61%. The viability at 0.25 µM in the data set on MV4-11 [19] worked out at 70.6%.

In the data set “in vitro”, `O=C(NO)c1ccc(CNS(=O)(=O)c2c(F)c(F)c(F)c(F)c2F)cc1` displayed an IC50 at 72 h above 25 µM.

Regarding `O=C(NO)c1ccc(CN(C2CC2)S(=O)(=O)c2c(F)cc(F)cc2F)cc1`, the IC50 at 72 h in the data set “in vitro” was above 20 µM.

As for `O=C(NO)c1ccc(CNC(=O)c2c(F)c(F)c(F)c(F)c2F)cc1`, the IC50 at 72 h in “in vitro” is above 50 µM.

In the data set “in vitro”, `O=C(NO)c1ccc(CN(C2CC2)S(=O)(=O)c2c(F)c(F)c(F)c(F)c2F)cc1` came in with an IC50 at 72 h above 20 µM.

`O=C(NO)c1ccc(CN(C2CC2)S(=O)(=O)c2c(F)cc(F)c(Cl)c2F)cc1` had an IC50 at 72 h in “in vitro” above 20 µM.

In the case of `CC(C)N(Cc1ccc(C(=O)NO)cc1)S(=O)(=O)c1c(F)c(F)c(F)c(F)c1F`, the half-inhibitory concentration (IC50) at 72 h in “in vitro” is above 10 µM.

Regarding `O=C(CCCCCCNC(=O)c1cnc(N(c2ccccc2)c2ccccc2)nc1)NO` [RICOLINOSTAT], in the data set “in vitro”, the IC50 at 72 h is above 20 µM.

In “in vitro”, `O=C(NO)c1ccc(CN(C2CC2)S(=O)(=O)c2c(F)c(Cl)c(F)c(Cl)c2F)cc1` showed an IC50 at 72 h above 50 µM.

In “in vitro”, `O=C(NO)c1cccc(CN(C2CC2)S(=O)(=O)c2c(F)c(F)c(F)c(F)c2F)c1` registered a 50% inhibitory concentration (IC50) at 72 h above 50 µM.

For the molecule `O=C(CCCCCCNC(=O)c1cnc(N(c2ccccc2)c2ccccc2Cl)nc1)NO` [CITARINOSTAT], the IC50 at 72 h (in the data set “in vitro”; in data set [21]) was above 30 µM in each case. Also, the inhibition entry in data set [7] and in data set [22] was “Active” throughout.

The molecule `O=C(NO)c1ccc(CN(C2CC2)S(=O)(=O)c2ccc(F)cc2)cc1` gave an IC50 at 72 h in “in vitro” above 50 µM.

Take `O=C(NO)c1ccc(CN(C2CC2)S(=O)(=O)c2cc(F)c(F)c(F)c2)cc1`: the IC50 at 72 h in the data set “in vitro” was above 25 µM.

In the data set “in vitro”, `O=C(NO)c1ccc(CN(C2CC2)S(=O)(=O)c2c(F)c(F)cc(F)c2F)cc1` gave an IC50 at 72 h above 15 µM.

Take `O=C(NO)c1ccc(CN(C2CC2)S(=O)(=O)c2c(F)c(F)c(Cl)c(F)c2F)cc1`: the IC50 at 72 h in the data set “in vitro” was above 30 µM.
